Holding throughout (type): cell-based
Experiment [1] deals with 5'-AMP-activated protein kinase catalytic subunit alpha-2 (Rattus norvegicus) (UniProt Q09137). The experiment is described as follows: Activation of AMPK in rat L6 cells assessed as increase of [3H]dGlc uptake after 5 hrs in presence of Akt/PKB inhibitor 1,3-dihydro-1-(1-((4-(6-phenyl-1Himidazo[4,5-g]quinoxalin-7-yl)phenyl)methyl)-4-piperidinyl)-2H-benzimidazol-2-one trifluoroacetate salt hydrate. Summed up:
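Myotubes treated with compound, insulin or vehicle in the absence or presence of 100 nM wortmannin or 100 nM Akt/PKB inhibitor, each added 30 min before compound or insulin. Compound C 5 μM was added 5 h before the uptake assay. Rate then measured by the standard 5-min [3H]dGlc uptake assay.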

The target is the same in experiment [2]. The experiment is described as follows: Activation of AMPK in rat L6 cells assessed as increase of [3H]dGlc uptake at 10 to 200 uM. To be noted: TDE = time-dependent effect. The essentials: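 Fully differentiated L6 myotubes preincubated 24 h in αMEM with 2% FCS and 23.0 mmol/L D-glucose, then 4 h serum-free with 0.5% BSA. Compound or DMSO vehicle given for the indicated times or concentrations. Uptake read after 5 min at room temperature in PBS pH 7.4 with 0.1 mmol/L dGlc and 1.3 μCi/mL [3H]dGlc, by scintillation of SDS lysates. Zero-time basal rate set as 100%; n=6.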

For experiment [3] the target is unchanged. The experiment is described as follows: Activation of AMPK in rat L6 cells assessed as AS-160 phosphorylation at Thr642 at 25 uM after 3 hrs by Western blot analysis relative to control. The essentials:
(§1)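 Fully differentiated L6 myotubes, preincubated 3 h with or without 5 μM Compound C. Test agents: compound at 25 μM for 3 h, sorbitol 250 mM for 40 min, AICAR 4 mM for 30 min. Whole-cell lysates probed by Western blot for pSer79-ACC, ACC, pThr642-AS-160, AS-160 and α-tubulin; band densities summarized, n=3, vs respective controls.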

Experiment [4] has the same target. The experiment is described as follows: Activation of AMPK in rat L6 cells assessed as ACC phosphorylation at Ser79 at 250 mM after 40 mins by Western blot analysis relative to control. The essentials:
as §1
(In general: In western blotting, separated proteins are transferred to a membrane and probed.)

For experiment [5] the target is unchanged. The experiment is described as follows: Activation of AMPK in rat L6 cells assessed as ACC phosphorylation at Ser79 at 4 mM after 30 mins by Western blot analysis relative to control. Summed up:
as §1

SMILES strings stand for the structures. The source made the active and inactive calls. The rule behind the calls is not given here.

Sequence of 5'-AMP-activated protein kinase catalytic subunit alpha-2 (Rattus norvegicus) (Q09137 whole entry): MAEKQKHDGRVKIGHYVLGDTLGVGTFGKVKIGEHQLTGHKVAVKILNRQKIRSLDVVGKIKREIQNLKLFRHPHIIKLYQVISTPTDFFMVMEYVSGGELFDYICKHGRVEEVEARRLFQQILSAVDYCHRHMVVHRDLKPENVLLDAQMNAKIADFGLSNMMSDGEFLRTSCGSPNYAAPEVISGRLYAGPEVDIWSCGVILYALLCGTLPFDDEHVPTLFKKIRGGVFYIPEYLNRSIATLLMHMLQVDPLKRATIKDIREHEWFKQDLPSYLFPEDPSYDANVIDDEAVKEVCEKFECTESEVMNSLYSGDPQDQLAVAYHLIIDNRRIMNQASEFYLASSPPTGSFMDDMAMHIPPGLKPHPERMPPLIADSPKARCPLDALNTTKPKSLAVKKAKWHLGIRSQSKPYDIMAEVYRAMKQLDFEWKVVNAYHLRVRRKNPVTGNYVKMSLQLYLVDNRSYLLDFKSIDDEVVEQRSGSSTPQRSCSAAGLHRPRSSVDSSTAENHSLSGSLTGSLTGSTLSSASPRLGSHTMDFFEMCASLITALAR

In the case of `CCOc1ccc2nc(SCc3nc4ccccc4s3)sc2c1`, the outcome in experiment [1] was Active. Moreover, the Activity result in experiment [2] is “tde”. Moreover, the fold change (FC) amounted to 1.09 in experiment [3], 2.56 in experiment [4] and 3.63 in experiment [5].

Values taken from ChEMBL document CHEMBL2396611, “Synthesis and mechanism of hypoglycemic activity of benzothiazole derivatives” (J Med Chem, 2013).
